# Activity calls are given as the source filed them. No cut-off for these calls is given here.
# Experiments:
# Hep 3B2 [1] = experiment: Anti-proliferative activity against human Hep3B cells assessed as cell proliferation at incubated for 24 hrs by Fluoro Fire-Blue ProViaTox assay; format: functional, cell-based; conditions: dose 20-100 nM
# HepG2 [2] = experiment: Anti-proliferative activity against human HepG2 cells assessed as reduced cell proliferation at 80 nM incubated for 24 hrs by Fluoro Fire-Blue ProViaTox assay; format: functional, cell-based
# Huh-7 [3] = experiment: Anti-proliferative activity against human Huh-7 cells assessed as reduced cell proliferation at 80 nM incubated for 24 hrs in presence of SGBS CM by Fluoro Fire-Blue ProViaTox assay; format: functional, cell-based
# HepG2 [4] = experiment: Anti-proliferative activity against human HepG2 cells assessed as reduced cell proliferation at 80 nM incubated for 24 hrs in presence of SGBS CM by Fluoro Fire-Blue ProViaTox assay; format: functional, cell-based
# Hep 3B2 [5] = experiment: Effect on human Hep3B cells assessed as reduction of HDAC global activity at 80 nM incubated for 24 hrs in presence of SGBS CM by FluoroFire HDAC Activity Assay Kit relative to control; format: functional; design: scale not given: the % may be the effect or the level left
# Method in brief: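 Hep3B cells treated 24 h with 80 nM drug, alone or with 30% SGBS conditioned medium. Lysates made with lysis reagent (15 min, room temperature, shaking), spun, and supernatant used. Preincubated 20 min at 37°C, then Emerald substrate added for 1 h at 37°C. Fluorescence read at Ex 490/Em 525 nm. HeLa nuclear extract as positive control, HeLa extract with trichostatin A as negative control (n = 3).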
# Hep 3B2 [6] = experiment: Effect on human Hep3B cells assessed as reduction in HDAC1 mRNA level at 80 nM incubated for 24 hrs by qRT-PCR analysis; format: functional, cell-based
# Method in brief: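 RNA levels of HDAC1 and HDAC2 measured in Hep3B cells after 24 h with 80 nM drug, 17-AAG (50 nM) or the combination (n = 3). Cells grown in EMEM with 10% FBS at 37°C, 5% CO2.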
# Huh-7 [7] = experiment: Effect on human Huh-7 cells assessed as reduction in HDAC1 mRNA level at 80 nM incubated for 24 hrs by qRT-PCR analysis; format: functional, cell-based
# Method in brief: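 HepG2 (EMEM) and Huh7 (DMEM) cells, both with 10% FBS, treated with 30% differentiated-SGBS conditioned medium with or without 80 nM drug. HDAC1 RNA given as fold change versus untreated cells or between treatments (n = 3).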
# Hep 3B2 [8] = experiment: Anti-proliferative activity against human Hep3B cells assessed as increase in Caspase 3 expression at 80 nM incubated for 24 hrs by qRT-PCR analysis; format: functional, cell-based
# Hep 3B2 [9] = experiment: Anti-proliferative activity against human Hep3B cells assessed as increase in Caspase 7 expression at 80 nM incubated for 24 hrs by qRT-PCR analysis; format: functional, cell-based
# Hep 3B2 [10] = experiment: Anti-proliferative activity against human Hep3B cells assessed as increase in cleaved Caspase 8 level at 80 nM incubated for 24 hrs in presence of SGBS CM by Tetraplex-Assay Kit analysis; format: functional, cell-based
# Method in brief: (§1)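 Hep3B seeded at 20000 cells/well overnight, then treated with 30% differentiated SGBS conditioned medium with or without resminostat 80 nM for 24 h. Tetraplex caspase substrate buffer added during treatment for real-time cleavage read-out: Caspase 3/7 at Ex 535/Em 620 nm, Caspase 8 at Ex 490/Em 525 nm, Caspase 9 at Ex 370/Em 450 nm. Compared with controls or between treatments; n = 3.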
# Hep 3B2 [11] = experiment: Anti-proliferative activity against human Hep3B cells assessed as increase in cleaved Caspase 9 level at 80 nM incubated for 24 hrs in presence of SGBS CM by Tetraplex-Assay Kit analysis; format: functional, cell-based; method in brief: as §1
# Hep 3B2 [12] = experiment: Upregulation of BIM expression in human Hep3B cells at 80 nM incubated for 24 hrs by qRT-PCR analysis; format: functional, cell-based
# Method in brief: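 RNA levels of BCL-2, BIM, BAX and BAD measured in Hep3B cells after 24 h with 80 nM drug. Triplicates, three independent experiments, t-test.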
# Hep 3B2 [13] = experiment: Anti-proliferative activity against human Hep3B cells assessed as increase in BIM mRNA level at 80 nM incubated for 24 hrs by qRT-PCR analysis; format: functional, cell-based
# Hep 3B2 [14] = experiment: Anti-proliferative activity against human Hep3B cells assessed as no change in BAD expression at 80 nM incubated for 24 hrs by qRT-PCR analysis; format: functional, cell-based
# Hep 3B2 [15] = experiment: Anti-proliferative activity against human Hep3B cells assessed as decrease in Cyclin D1 expression at 80 nM incubated for 24 hrs in presence of SGBS CM by qRT-PCR analysis; format: functional, cell-based
# Hep 3B2 [16] = experiment: Anti-proliferative activity against human Hep3B cells assessed as decrease in VEGF mRNA level at 80 nM incubated for 24 hrs in presence of SGBS CM by qRT-PCR analysis; format: functional, cell-based
# Hep 3B2 [17] = experiment: Anti-proliferative activity against human Hep3B cells assessed as decrease in STAT3 mRNA level at 80 nM incubated for 24 hrs in presence of SGBS CM by qRT-PCR analysis; format: functional, cell-based
# Hep 3B2 [18] = experiment: Anti-proliferative activity against human Hep3B cells assessed as reduction in cell viability at 80 nM for 24 hrs in presence of GSK343 by Fluoro Fire-Blue ProViaTox assay relative to control; format: functional
# Hep 3B2 [19] = experiment: Anti-proliferative activity against human Hep3B cells assessed as reduced cell proliferation at 80 nM for 24 hrs in presence of DZNep by Fluoro Fire-Blue ProViaTox assay relative to control; format: functional; design: scale not given: the % may be the effect or the level left
# Hep 3B2 [20] = experiment: Downregulation of STAT3 expression in human Hep3B cells at 80 nM incubated for 24 hrs in presence of GSK343 by qRT-PCR analysis; format: functional, cell-based
# Method in brief: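 RNA from Hep3B cells treated 24 h with GSK343 (7 nM) alone or with 80 nM drug; EZH2 and STAT3 levels compared between the two treatments. Cells grown in EMEM with 10% FBS, 2 mM L-glutamine, 37°C, 5% CO2.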
# Hep 3B2 [21] = experiment: Downregulation of HDAC1 expression in human Hep3B cells at 80 nM incubated for 24 hrs in presence of 17-AAG by qRT-PCR analysis; format: functional, cell-based
# Hep 3B2 [22] = experiment: Downregulation of HSP90 mRNA expression in human Hep3B cells at 80 nM incubated for 24 hrs in presence of 17-AAG by qRT-PCR analysis; format: functional, cell-based
# Hep 3B2 [23] = experiment: Anti-proliferative activity against human Hep3B cells assessed as reduction in cell viability at 80 nM incubated for 24 hrs in presence of SC1 by Fluoro Fire-Blue ProViaTox assay relative to control; format: functional, cell-based
# Hep 3B2 [24] = experiment: Anti-proliferative activity against human Hep3B cells assessed as reduction in cell viability at 80 nM incubated for 24 hrs in presence of cisplatin by Fluoro Fire-Blue ProViaTox assay relative to control; format: functional, cell-based
# Hep 3B2 [25] = experiment: Anti-proliferative activity against human Hep3B cells assessed as increase in expression at 80 nM incubated for 24 hrs by qRT-PCR analysis
# Hep 3B2 [26] = experiment: Anti-proliferative activity against human Hep3B cells assessed as reduction in Vimentin protein expression level by measuring green fluorescence at 80 nM incubated for 24 hrs in presence of SGBS CM by immunofluorescence analysis
structure (smiles),measurement,setting,value
CN(C)Cc1ccc(S(=O)(=O)n2ccc(/C=C/C(=O)NO)c2)cc1 [RESMINOSTAT],Activity,Hep 3B2 [1],Dose-Dependent Effect
same,Activity,HepG2 [2],Active
same,Activity,Huh-7 [3],Active
same,Activity,HepG2 [4],Active
same,Activity,Hep 3B2 [5],52.67%
same,Activity,Hep 3B2 [6],Active
same,Activity,Huh-7 [7],Active
same,Activity,Hep 3B2 [8],Active
same,Activity,Hep 3B2 [9],Active
same,Activity,Hep 3B2 [10],Active
same,Activity,Hep 3B2 [11],Active
same,Activity,Hep 3B2 [12],Active
same,Activity,Hep 3B2 [13],Active
same,Activity,Hep 3B2 [14],Active
same,Activity,Hep 3B2 [15],Active
same,Activity,Hep 3B2 [16],Active
same,Activity,Hep 3B2 [17],Active
same,Activity,Hep 3B2 [18],21.61%
same,Activity,Hep 3B2 [19],11.76%
same,Activity,Hep 3B2 [20],Active
same,Activity,Hep 3B2 [21],Active
same,Activity,Hep 3B2 [22],Active
same,Activity,Hep 3B2 [23],Active
same,Activity,Hep 3B2 [24],Active
same,Activity,Hep 3B2 [25],Active
same,Activity,Hep 3B2 [26],Active

# Reference: ChEMBL document CHEMBL5674881, “The therapeutic properties of resminostat for hepatocellular carcinoma” (2018)
